# What was measured:
# [1] = target: T1, Adenosine receptor A1 (Homo sapiens) (UniProt P30542); assay: In vitro allosteric enhancer (AE) activity for adenosine A1 receptor maximal score from curve fitting
# T1 sequence (whole entry): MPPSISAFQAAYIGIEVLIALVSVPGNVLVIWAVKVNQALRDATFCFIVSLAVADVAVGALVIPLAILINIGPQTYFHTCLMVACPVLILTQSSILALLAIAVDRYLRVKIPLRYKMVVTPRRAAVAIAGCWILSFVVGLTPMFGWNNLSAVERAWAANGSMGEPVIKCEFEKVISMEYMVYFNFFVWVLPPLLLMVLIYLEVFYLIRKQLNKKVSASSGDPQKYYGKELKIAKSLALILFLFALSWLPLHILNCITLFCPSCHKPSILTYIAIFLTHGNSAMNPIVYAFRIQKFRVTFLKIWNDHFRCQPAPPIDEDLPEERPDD
# [2] = target: Adenosine receptor A2a (Homo sapiens) (UniProt P29274); assay: In vitro allosteric enhancer (AE) activity for adenosine A2A receptor at 50 uM
# Chain of Adenosine receptor A2a (Homo sapiens) (P29274 whole entry): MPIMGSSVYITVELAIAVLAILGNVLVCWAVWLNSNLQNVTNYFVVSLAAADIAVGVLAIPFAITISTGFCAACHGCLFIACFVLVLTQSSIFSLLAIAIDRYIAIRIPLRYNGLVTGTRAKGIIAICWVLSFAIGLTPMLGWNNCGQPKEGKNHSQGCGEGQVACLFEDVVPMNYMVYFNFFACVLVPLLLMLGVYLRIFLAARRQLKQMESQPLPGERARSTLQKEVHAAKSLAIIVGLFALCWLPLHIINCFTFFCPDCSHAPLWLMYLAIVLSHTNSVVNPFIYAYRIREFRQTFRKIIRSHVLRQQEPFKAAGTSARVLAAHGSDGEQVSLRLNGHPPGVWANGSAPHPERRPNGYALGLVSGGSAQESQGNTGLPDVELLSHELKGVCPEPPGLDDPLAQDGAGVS
# [3] = target: T1, Adenosine receptor A1 (Homo sapiens); assay: Allosteric enhancer (AE) activity against human adenosine A1 receptor at 50 uM
# Outline: (§1)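 Single-point screen on membranes from CHO-K1 cells stably expressing hA1AR. Candidate enhancer was added at 50 μM final for 5 min. Dissociation was then started with 8-cyclopentyltheophylline plus GTPγS and run 10 min. Score = % specific agonist binding remaining; two to three assays, each in triplicate.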
# [4] = target: T2, Adenosine receptor A3 (Homo sapiens) (UniProt P0DMS8); assay: Inhibition of human adenosine receptor A3 at 10 uM
# T2 sequence (whole entry): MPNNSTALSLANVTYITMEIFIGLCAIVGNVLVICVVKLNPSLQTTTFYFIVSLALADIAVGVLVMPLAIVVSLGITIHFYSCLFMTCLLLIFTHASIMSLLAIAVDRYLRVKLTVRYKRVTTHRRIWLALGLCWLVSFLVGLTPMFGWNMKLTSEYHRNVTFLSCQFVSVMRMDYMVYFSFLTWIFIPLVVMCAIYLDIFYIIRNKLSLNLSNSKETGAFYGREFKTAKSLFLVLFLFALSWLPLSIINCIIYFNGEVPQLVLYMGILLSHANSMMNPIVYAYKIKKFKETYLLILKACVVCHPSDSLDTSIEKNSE
# Adenosine receptor A1 = target: T3, Adenosine receptor A1 (Homo sapiens, UniProt P30542); assay: Antagonist activity against adenosine A1 receptor; format: functional; parameters: concentration or dose not given beside the values
# T3 sequence (P30542 whole entry): T1 sequence (whole entry)
# Outline: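 Equilibrium binding on CHO-K1 hA1AR membranes (15 μg) in 10 mM HEPES pH 7.4, 1 mM EDTA, 1 U/mL adenosine deaminase, 4 nM [3H]CPX. Mixed with an equal volume of 200 μM enhancer in HEPES–10% DMSO; 200 μM NECA for nonspecific binding. Incubated 3 h at room temperature, then filtered.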
# [5] = target: T2, Adenosine receptor A3 (Homo sapiens); assay: In vitro allosteric enhancer (AE) activity for adenosine A3 receptor at 50 uM
# [6] = target: T1, Adenosine receptor A1 (Homo sapiens); assay: Inhibition of human adenosine receptor A1 at 10 uM
# Outline: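 CHO-K1 hA1AR membranes at 0.5 mg/mL in 10 mM HEPES pH 7.4 with 1 mM EDTA, 1 U/mL adenosine deaminase, 5 mM MgCl2 and 2 nM [3H]CPX. Mixed 1:1 with buffer containing 20 μM enhancer. Equilibrium 3 h at room temperature; 100 μM NECA defined nonspecific binding. Inhibition expressed relative to control specific binding; duplicate assays.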
# [7] = target: T4, Adenosine receptor A1 (Rattus norvegicus) (UniProt P25099); assay: Allosteric enhancer (AE) activity against rat adenosine A1 receptor
# T4 sequence (whole entry): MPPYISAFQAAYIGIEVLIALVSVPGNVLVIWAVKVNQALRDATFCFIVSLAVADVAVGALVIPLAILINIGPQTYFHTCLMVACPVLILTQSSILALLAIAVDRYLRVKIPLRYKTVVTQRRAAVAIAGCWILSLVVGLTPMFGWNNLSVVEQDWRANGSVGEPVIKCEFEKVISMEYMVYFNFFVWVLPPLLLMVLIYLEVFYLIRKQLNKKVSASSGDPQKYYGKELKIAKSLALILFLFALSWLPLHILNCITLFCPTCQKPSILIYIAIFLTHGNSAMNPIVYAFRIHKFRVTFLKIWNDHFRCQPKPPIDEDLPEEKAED
# [8] = target: T1, Adenosine receptor A1 (Homo sapiens); assay: (§2) In vitro allosteric enhancer (AE) activity for adenosine A1 receptor at 50 uM
# Outline: as §1
# [9] = target: T4, Adenosine receptor A1 (Rattus norvegicus); assay: Allosteric enhancer (AE) activity against rat adenosine A1 receptor at 50 uM
# [10] = target: T1, Adenosine receptor A1 (Homo sapiens); assay: as §2; remark: listed apart in the source
# Outline: as §1
# [11] = target: T1, Adenosine receptor A1 (Homo sapiens); assay: as §2; remark: listed apart in the source
# Outline: as §1
inhibition [4] [%],Inhibition (Adenosine receptor A1) [%],inhibition [6] [%],Compound,Allosteric enhancer (AE) [1] [%],Alloste ic enhan er (AE) [2] [%],Alloste ic enhan er (AE) [3] [%],Alloste ic enhan er (AE) [5] [%],Alloste ic enhan er (AE) [7] [%],Alloste ic enhan er (AE) [8] [%],Alloste ic enhan er (AE) [9] [%],Alloste ic enhan er (AE) [10] [%],Alloste ic enhan er (AE) [11] [%]
22.5,11.6,10.5,Nc1nc2c(s1)Cc1cc(-c3ccc4c(c3)OCO4)ccc1-2,91,0,90.7,2.9,48.8,82,,,
45,19.2,18.8,COc1ccc(-c2ccc3c(c2)Cc2sc(N)nc2-3)cc1OC,82.7,0.2,83.9,10.1,,82,39.1,,
37.6,13.3,25.2,COc1ccc(-c2ccc3c(c2)Cc2sc(N)nc2-3)cc1,,0,72,18,32.3,87,,90.2,
38.6,12.5,23.1,CN(C)c1ccc(-c2ccc3c(c2)Cc2sc(N)nc2-3)cc1,,3.4,67.9,24.8,31.7,81,,,81.8

# Reference: ChEMBL document CHEMBL1145162, “6-aryl-8H-indeno[1,2-d]thiazol-2-ylamines: A1 adenosine receptor agonist allosteric enhancers having improved potency” (J Med Chem, 2005)
